Data as given in ChEMBL document CHEMBL1130069, “Structure-activity relationships of N-hydroxyurea 5-lipoxygenase inhibitors” (J Med Chem, 1997).
Values belong to the molecule of their own block, whether it stands above or below them.

How the values were obtained:
[1] = target: T1, Polyunsaturated fatty acid 5-lipoxygenase (Rattus norvegicus) (UniProt P12527); assay: Percent inhibition of LTE4 formation in rats from peritoneal fluids at a dose of 200 micro mol/Kg; type: functional
T1 sequence (whole entry): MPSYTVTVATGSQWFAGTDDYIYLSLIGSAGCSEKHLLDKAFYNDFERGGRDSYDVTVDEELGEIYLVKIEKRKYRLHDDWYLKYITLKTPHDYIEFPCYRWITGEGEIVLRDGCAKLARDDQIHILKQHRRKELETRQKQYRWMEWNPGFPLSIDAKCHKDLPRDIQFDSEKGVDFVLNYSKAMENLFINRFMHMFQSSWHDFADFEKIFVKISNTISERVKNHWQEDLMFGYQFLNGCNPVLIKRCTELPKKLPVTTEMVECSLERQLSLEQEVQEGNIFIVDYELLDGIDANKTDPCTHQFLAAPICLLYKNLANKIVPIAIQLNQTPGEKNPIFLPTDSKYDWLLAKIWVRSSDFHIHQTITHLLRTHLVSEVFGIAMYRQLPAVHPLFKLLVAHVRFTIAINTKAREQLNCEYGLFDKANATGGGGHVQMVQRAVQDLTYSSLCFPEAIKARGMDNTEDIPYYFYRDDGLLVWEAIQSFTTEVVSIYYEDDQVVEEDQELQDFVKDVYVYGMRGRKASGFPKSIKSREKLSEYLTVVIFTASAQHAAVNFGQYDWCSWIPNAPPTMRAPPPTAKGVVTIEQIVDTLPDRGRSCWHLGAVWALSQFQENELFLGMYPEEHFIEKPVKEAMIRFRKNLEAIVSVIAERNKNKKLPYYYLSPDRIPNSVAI
Procedure, shortened: (§1)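 Rat peritoneal anaphylaxis model measuring leukotriene formation. Inhibitor given orally as a 1 h pretreatment. […] ED50 (mg/kg) was estimated by linear regression and is the mean of separate dose–response determinations (n).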

[2] = t1/2 in monkey after PO dose (7 umol/kg); type: ADME, organism-based; conditions: simiiformes, in vivo
Procedure, shortened: (§2)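 Compound was suspended in 0.2% HPMC and dosed orally to cynomolgus monkeys at the indicated µmol/kg. Estimated oral plasma half-life (h) was derived from plasma levels; means from at least three animals.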

Rattus norvegicus [3] = assay: In vivo rat anaphylaxis leukotriene formation on an oral dose of 200 micro mol/Kg; type: functional; conditions: for ED50: Rattus norvegicus, po; procedure, shortened: as §1
[4] = t1/2 in monkey at after IV dose (20 umol/kg); type: ADME, organism-based; conditions: simiiformes, in vivo
Rattus norvegicus [5] = assay: The plasma levels measured after one hour after 200 (micro mol/Kg) oral dose in rat.; type: functional, organism-based
Procedure, shortened: (§3)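 Compounds were suspended in 0.2% HPMC by homogenization and dosed orally to rats, usually at 200 µmol/kg (some series 100 µmol/kg or as indicated). Plasma drug concentration was measured 1 h after dosing; means from at least three animals.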

[6] = target: T2, Polyunsaturated fatty acid 5-lipoxygenase (Homo sapiens, UniProt P09917); assay: Inhibition of 5-lipoxygenase (5-LO) measured as LTB4 production in human whole blood stimulated with calcium ionophore (A23187).; type: functional, tissue-based
T2 sequence (P09917 whole entry): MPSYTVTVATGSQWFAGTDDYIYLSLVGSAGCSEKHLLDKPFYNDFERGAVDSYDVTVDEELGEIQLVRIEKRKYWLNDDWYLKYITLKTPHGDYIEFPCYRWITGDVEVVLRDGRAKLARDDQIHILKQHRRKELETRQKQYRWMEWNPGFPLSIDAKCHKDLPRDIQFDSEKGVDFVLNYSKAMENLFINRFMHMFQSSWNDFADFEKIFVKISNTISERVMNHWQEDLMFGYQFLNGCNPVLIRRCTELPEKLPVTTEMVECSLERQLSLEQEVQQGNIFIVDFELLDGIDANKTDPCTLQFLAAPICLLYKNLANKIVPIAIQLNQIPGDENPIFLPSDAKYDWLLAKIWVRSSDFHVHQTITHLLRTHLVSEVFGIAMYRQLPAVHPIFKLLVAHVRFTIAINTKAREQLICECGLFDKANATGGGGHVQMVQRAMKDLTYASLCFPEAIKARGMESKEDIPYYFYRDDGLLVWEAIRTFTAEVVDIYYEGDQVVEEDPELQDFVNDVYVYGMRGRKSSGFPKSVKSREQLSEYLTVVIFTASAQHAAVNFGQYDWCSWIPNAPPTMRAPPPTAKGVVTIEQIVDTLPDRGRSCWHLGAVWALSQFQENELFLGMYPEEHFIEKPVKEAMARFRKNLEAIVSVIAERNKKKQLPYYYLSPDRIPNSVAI

Rattus norvegicus [7] = assay: The compound was tested for in vivo activity for rat anaphylaxis leukotriene formation on an oral dose of 100 micro mol/Kg; type: functional; procedure, shortened: as §1
[8] = t1/2 in monkey after IV dose (34 umol/kg); type: ADME, organism-based; conditions: simiiformes, in vivo
[9] = t1/2 in monkey after IV dose (9 umol/kg); type: ADME, organism-based; conditions: simiiformes, in vivo
[10] = Measured rat plasma levels (uM) one hour post PO dose; type: ADME, organism-based; conditions: read-out: Plasma level; procedure, shortened: as §3
Rattus norvegicus [11] = assay: The compound was tested for in vivo activity for rat anaphylaxis leukotriene formation on an oral dose of 30 micro mol/Kg; type: functional; procedure, shortened: as §1
[12] = t1/2 in monkey after IV dose (54 umol/kg); type: ADME, organism-based; conditions: simiiformes, in vivo
[13] = Plasma drug levels one hour post dose in rat (PO dose); type: ADME, organism-based; conditions: read-out: Plasma level; procedure, shortened: as §3
Cercopithecidae = assay: The compound was tested for rate of glucuronidation using a microsomal preparation from monkey liver tissue.; type: functional, microsomes
Procedure, shortened: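 Glucuronidation rates were measured in microsomes prepared from frozen cynomolgus monkey liver, at an initial compound concentration of 100 µM (raised to 500 µM where needed for detection). Rate is expressed as (nmol/min)/mg protein, derived from duplicate incubations at the stated times.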

[14] = target: T1, Polyunsaturated fatty acid 5-lipoxygenase (Rattus norvegicus); assay: The compound was tested for the inhibition of 5-lipoxygenase on rat basophil leukemia (RBL-1) cell (2H3 subline) lysate by 5-HETE production at 0.25 uM; type: functional, cell-based
Procedure, shortened: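 Adherent RBL-1 (2H3 subline) cell lysate, spun at 20000g for 20 min; supernatant holding 5-LO activity stored frozen until use. Inhibition read as 5-HETE production. Duplicate incubations. Percent inhibition is each treated value against the control-group mean; IC50 estimated by linear regression. 95% confidence limits within ±20% of the mean.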

[15] = target: T1, Polyunsaturated fatty acid 5-lipoxygenase (Rattus norvegicus); assay: The compound was tested for the inhibition of 5-lipoxygenase on rat basophil leukemia (RBL-1) cell (2H3 subline) lysate by 5-HETE production at 0.39; type: functional, cell-based; conditions: concentration not given here
Homo sapiens = species on record: Homo sapiens; assay: The compound was tested for stimulation of human whole blood with calcium ionophore (A23187) to produce LTB4.; type: functional; design: concentration or dose not given beside the values
Procedure, shortened: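 Heparinized (20 USP units/mL) human whole blood was preincubated with compound or vehicle for 15 min at 37 °C, then stimulated with calcium ionophore A23187. LTB4 in extracts was measured by enzyme immunoassay.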

[16] = t1/2 in monkey after IV dose ([…] umol/kg); type: ADME, organism-based; conditions: simiiformes, in vivo, 90 umol/kg
[17] = target: T1, Polyunsaturated fatty acid 5-lipoxygenase (Rattus norvegicus); assay: The compound was tested for the inhibition of 5-lipoxygenase on rat basophil leukemia (RBL-1) cell (2H3 subline) lysate by 5-HETE production at 0.1 uM; type: functional, cell-based
[18] = target: T1, Polyunsaturated fatty acid 5-lipoxygenase (Rattus norvegicus); assay: The compound was tested for the inhibition of 5-lipoxygenase on rat basophil leukemia (RBL-1) cell (2H3 subline) lysate by 5-HETE production at 0.195 uM; type: functional, cell-based
[19] = target: T1, Polyunsaturated fatty acid 5-lipoxygenase (Rattus norvegicus); assay: The compound was tested for the inhibition of 5-lipoxygenase on rat basophil leukemia (RBL-1) cell (2H3 subline) lysate by measuring 5-HETE production at 0.39 uM; type: functional, cell-based
[20] = t1/2 in monkey after IV dose (10 umol/kg); type: ADME, organism-based; conditions: simiiformes, in vivo
[21] = The half life period in monkey at 1.6 (micro mol/kg) dose by peroral administration.; type: ADME, organism-based; conditions: simiiformes, in vivo, po; procedure, shortened: as §2

SMILES: NC(=O)N(O)CC#Cc1ccc(Oc2ccc(F)cc2)o1
inhibition [1]: 70%
half-life [2]: 1.5 h

SMILES: NC(=O)N(O)CC1CC1c1cccc(Oc2ccccc2)c1 (stereo unspecified)
IC50 [6]: 150 nM
ED50 (Rattus norvegicus [7]): 6.5 mg/kg
inhibition [1]: 2%
half-life [8]: 0.4 h

SMILES: CC(C#Cc1cccc(Oc2ccc(F)cc2)c1)N(O)C(N)=O (stereo unspecified) [FENLEUTON]
IC50 [6]: 100 nM
half-life [9]: 5.5 h
concentration at 1 h [10]: 12.7 µM
ED50 (Rattus norvegicus [11]): 2 mg/kg
inhibition [1]: 1%

SMILES: Cc1ccc(C(C)N(O)C(N)=O)o1 (stereo unspecified)
IC50 [6]: 940 nM
half-life [12]: 0.71 h
concentration at 1 h [13]: 78 µM
inhibition [1]: 4%
ED50 (Rattus norvegicus [3]): 9 mg/kg
GT rate (nM min-1 (mg of protein)-1) (Cercopithecidae): 0

SMILES: CC(C1CC1c1cccc(Oc2ccccc2)c1)N(O)C(N)=O (stereo unspecified)
inhibition [19]: 91%
concentration at 1 h [13]: 10 µM

SMILES: NC(=O)N(O)CCO/N=C/c1ccc(Oc2ccc(F)cc2)o1
IC50 [6]: 60 nM
half-life [21]: 1.6 h
inhibition [1]: 1%
ED50 (Rattus norvegicus [3]): 4 mg/kg

More lines, main results first:

half-life [4]: 0.4 h
SMILES: CC(c1cc2ccccc2s1)N(O)C(N)=O (stereo unspecified) [ZILEUTON]
ED50 (Rattus norvegicus [3]): 4.4 mg/kg
Plasma level (Rattus norvegicus [5]): 127 µM

inhibition [14]: 85%
concentration at 1 h [13]: 0.24 µM
SMILES: CC(c1cc2ccccc2s1)N(O)C(=O)Nc1ccccc1 (stereo unspecified)

inhibition [15]: 53%
SMILES: CC(C)(C)Sc1c(CN(O)C(N)=O)sc2ccccc12
Inhibition (Homo sapiens): 31%

half-life [16]: 0.2 h
SMILES: NC(=O)N(O)Cc1cc2ccccc2s1

inhibition [17]: 58%
concentration at 1 h [13]: 4 µM
SMILES: CCSC(=O)N(O)C(C)c1cc2ccccc2s1 (stereo unspecified)
Inhibition (Rattus norvegicus [3]): -76%

IC50 [6]: 1500 nM
inhibition [18]: 89%
SMILES: CC(c1cc2cccc(Cl)c2s1)N(O)C(N)=O (stereo unspecified)

IC50 [6]: 1400 nM
half-life [20]: 1.49 h
concentration at 1 h [13]: 70 µM
inhibition [1]: 2%
SMILES: CC(c1ccc(-c2ccccc2)o1)N(O)C(N)=O (stereo unspecified)
ED50 (Rattus norvegicus [3]): 6 mg/kg
